Rows were chosen to be rich in hits. Some 2.2% of all compounds tested hit in one or more screens of this group.
PGC1a acetyl inh: inhibitors of PGC1a acetylation signal, primary screen, cell-based, U2OS, AlphaScreen, inhibitor mode; AlphaScreen anti-acetyl-lysine; with virally co-expressed GCN5 acetyltransferase; inhibition, % at 15.6 µM; 0.17% of 350,000 active;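 active = every replicate shows inhibition of at least 40%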;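 also: 0% = neutral control wells and 100% = positive control wells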
FN deposit inh: inhibitors of fibronectin matrix deposition, primary screen, AH1F cells, Alexa488-fibronectin fluorescence, plate reader | inhibition, % at 12.6 µM | AID 743247, 2014 | 0.086% of 350,000 active | AH1F fibroblasts, overnight;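 active = mean inhibition across replicates of 30% or more, regardless of how many single replicates reach that level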;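 also: positive control wells lacked labelled fibronectin entirely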
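Assay system: AH1F fibroblast monolayer, labelled fibronectin deposition. Amount: 10000 cells per well. Also added: labelled fibronectin 24 nM. Compound: single-point pinned compound. Incubation: cell attachment 1 h, compound and FN exposure overnight. Detection: fluorescence after three HBSS washes, excitation 485 nm, emission 525 nm. Read-out: inhibition of fibronectin deposition signal.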
FGF22 binding-1: binders of human FGF22 protein, primary screen, FGF22 synaptogenesis inhibitor project, biophysical, thermal shift, single point; Fibroblast growth factor 22 (Homo sapiens), Q9HCT0; recombinant FGF22 thermal shift, SYPRO orange fluorescence; percent of sucrose octasulfate shift, DMSO zero; activity (Tm shift, normalised), % at 9.99 µM; 1.5% of 340,000 active;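 active = mean Tm shift, scaled 0 neutral to 100 positive control, at about 1.3% or above, every replicate too, limit read from the data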
SIRT5 inh: SIRT5 desuccinylase inhibitors, primary screen, biochemical, fluorescence imaging, single point, set 5. Purified SirT5, succinyl-peptide AMC, trypsin-coupled fluorescence. inhibition, % at 15 µM. 1.1% of 330,000 active. AID 652115, 2013; in the data active = inhibition above about 15%
ERAP1 inh: human ERAP1 aminopeptidase inhibitors, primary screen, biochemical, single point, plate reader. Endoplasmic reticulum aminopeptidase 1 (Homo sapiens), Q9NZ08. recombinant ERAP1, Leu-AMC fluorescence, 60 min. 0.15% of 340,000 active. inhibition, % at 10.7 µM;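 active = mean replicate inhibition of at least 30%, or all replicates individually reaching that 30% level; inactive = mean below 30% and not every replicate reaching it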;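 also: 0% = neutral control wells and 100% = L-leucinethiol positive control wells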
Target sequence (Q9NZ08 whole entry, looked up): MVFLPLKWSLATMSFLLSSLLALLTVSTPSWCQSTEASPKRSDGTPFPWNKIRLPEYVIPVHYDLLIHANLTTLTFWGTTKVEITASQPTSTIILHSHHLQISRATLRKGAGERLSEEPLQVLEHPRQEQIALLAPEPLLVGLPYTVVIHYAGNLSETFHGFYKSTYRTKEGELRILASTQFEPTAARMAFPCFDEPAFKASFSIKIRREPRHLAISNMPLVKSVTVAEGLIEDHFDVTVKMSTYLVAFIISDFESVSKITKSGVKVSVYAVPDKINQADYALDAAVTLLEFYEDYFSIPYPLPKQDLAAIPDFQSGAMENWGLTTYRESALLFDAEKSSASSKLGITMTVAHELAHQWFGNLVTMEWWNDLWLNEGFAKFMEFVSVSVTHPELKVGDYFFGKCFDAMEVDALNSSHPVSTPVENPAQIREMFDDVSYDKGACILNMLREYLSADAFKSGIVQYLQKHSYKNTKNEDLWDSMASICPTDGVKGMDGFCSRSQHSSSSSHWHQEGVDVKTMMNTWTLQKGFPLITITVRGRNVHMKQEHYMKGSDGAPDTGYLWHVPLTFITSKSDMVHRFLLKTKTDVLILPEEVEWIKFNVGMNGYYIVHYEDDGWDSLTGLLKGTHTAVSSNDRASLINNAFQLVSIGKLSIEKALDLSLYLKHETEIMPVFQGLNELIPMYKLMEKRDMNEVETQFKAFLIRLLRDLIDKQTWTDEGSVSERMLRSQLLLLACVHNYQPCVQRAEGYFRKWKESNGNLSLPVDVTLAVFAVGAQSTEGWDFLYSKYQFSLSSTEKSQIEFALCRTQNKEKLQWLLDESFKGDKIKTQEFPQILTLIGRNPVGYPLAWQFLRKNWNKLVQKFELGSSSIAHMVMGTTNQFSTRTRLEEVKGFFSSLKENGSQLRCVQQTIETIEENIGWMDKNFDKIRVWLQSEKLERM
FGF22 binding-2: binders of human FGF22 protein, dose response, FGF22 synaptogenesis inhibitor project, biophysical, thermal shift, cherry-pick retest | recombinant FGF22 thermal shift, SYPRO orange fluorescence | shares compounds with FGF22 binding-1 | 2% of 1,000 active | thermal shift activity, °C (ΔTm) at 38 µM;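 active = fitted rise in melting shift crosses a set limit at or below the top valid dose tested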
SYPRO no-protein: compound-only thermal shift signal without protein, dose response, artefact control for FGF22 binder project, biochemical, cherry-picked samples, RT-PCR instrument; shares compounds with FGF22 binding-1; compound-only SYPRO orange thermal shift counter-screen, no protein; AC50, µM (doses to about 38 µM); 2% of 1,000 active;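 active = rising signal whose fitted curve reaches the 0.54 level within the top valid dose, showing a melting point, actives reach about 13 µM in these data; inactive = the rest, including activity in the opposite direction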; also: value is where the raw curve crosses a fixed level and not half-maximal
* marks the source's active call; other numbers are inactive results; i = inactive; x = no result shown.

SMILES	PGC1a acetyl inh	FN deposit inh	FGF22 binding-1	SIRT5 inh	ERAP1 inh	others
COC(=O)[C@@H]1[C@@H](CO)[C@@H]2Cn3c(ccc(-c4cccnc4)c3=O)[C@H]1N2CCc1ccccc1	x	x	0.5	-3.2	-2.0
COc1ccc(C[C@H]2NC[C@H](O)[C@H]2OC(C)=O)cc1	89.8*	17.6	0.0	-2.9	1.4
COC(=O)[C@@H]1[C@@H](CO)[C@@H]2Cn3c(ccc(C4=CCCC4)c3=O)[C@H]1N2CC1CCCC1	x	x	x	2.5	-3.6
COc1cc2c3c(c1OC)-c1cc(O)ccc1CC3NCC2 (stereo not drawn)	4.1	x	x	x	x
COc1ccc(C(=O)C23CN4CN(CN(C4)C2)C3)cc1	2.2	8.3	42.5	-7.7	4.1
OC(CCNCCc1c[nH]c2ccccc12)C(F)(F)Cl (stereo not drawn)	2.3	x	43.6*	2.2	1.0
COc1ccc(C#Cc2ccc3c(c2)O[C@H](CN(C)S(=O)(=O)c2ccccc2F)[C@@H](C)CN([C@@H](C)CO)S3(=O)=O)cc1	9.8	x	2.1*	15.4*	-3.1	FGF22 binding-2=0.016;SYPRO no-protein=2.41µM*
CN(C)[C@@H]1C(=O)C(C(N)=O)=C(O)[C@@]2(O)C(=O)C3=C(O)c4c(O)cccc4[C@@](C)(O)C3[C@H](O)C12 (stereo partly drawn)	-4.0	0.2	-0.5	36.0*	7.7
O=C(NCC1=C(c2ccc3ccccc3c2)C[C@@H]2CC[C@H]1N2Cc1ccco1)c1ccncc1	8.5	-5.5	0.0	24.9*	1.1
CC[N+]12CCC(CC1)C(C(O)(c1ccccc1)c1ccccc1)C2 (stereo not drawn)	10.7	2.2	0.0	-0.4	-1.1
O=C(Cc1cccnc1)N1CCCCN2[C@@H](CO)[C@H](c3ccc(/C=C/c4ccccc4)cc3)[C@@H]2C1	3.2	x	-0.2	1.7	-3.8
O=C(O)[C@H]1[C@H](CO)[C@H]2Cn3c(ccc(C4=CCCCC4)c3=O)[C@@H]1N2C(=O)Cc1ccccn1	x	-12.4	0.3	-18.8	4.6
Cc1cccc(OP(N)(N)=O)c1C	8.2	0.3	43.5*	-1.6	-3.5
COC(=O)[C@@H]1[C@@H](CO)[C@@H]2Cn3c(ccc(-c4ccccc4)c3=O)[C@H]1N2CCc1ccccc1	x	x	-0.1	16.1*	-0.9
CCCCn1c(=O)c(C=Nc2cc([N+](=O)[O-])ccc2OC)c(O)n(CCCCl)c1=O	x	-2.9	43.0*	0.1	-1.9
COC(=O)[C@H]1[C@H](CO)[C@H]2Cn3c(ccc(-c4cncnc4)c3=O)[C@@H]1N2S(=O)(=O)c1ccccc1C	x	x	-0.2	-44.4	1.4
CC1=CC(=C2C(=O)NC(=S)NC2=O)C=C(C(F)(F)F)N1Cc1ccccc1	87.5*	14.8	0.3	1.4	-2.9
Cc1ccc(OP(=O)(NC(C)c2ccccc2)Oc2ccc(C)cc2)cc1 (stereo not drawn)	x	-2.0	43.0*	-2.8	-0.2
CC(C)(C)C(=O)c1cn(CC(=O)NCc2ccco2)c2ccccc12	-4.3	0.6	0.0	17.0*	3.8
CCCCn1c(=O)c(C=Nc2ccc(Cl)cc2)c(O)n(Cc2ccco2)c1=O	x	-8.8	-0.3	-5.3	8.6
O=c1oc2ccccc2c(O)c1C(c1ccccn1)c1c(O)c2ccccc2oc1=O	11.2	11.6	-0.1	6.8	6.6
CC1=CC(=C2C(=O)NC(=O)NC2=O)C=C(C(F)(F)F)N1Cc1ccccc1	x	-5.0	0.1	x	10.8
CN1[C@@H]2CN(S(C)(=O)=O)C[C@H]1C2c1ccccc1 (stereo partly drawn)	x	-12.5	x	x	x
CCC(CO)(C(=O)OC1C[N+]2(C)CCC1CC2)c1ccccc1 (stereo not drawn)	-6.5	2.6	0.0	-1.7	72.2*
CCCCC(=O)N/N=C/c1c(O)n(Cc2ccco2)c(=O)[nH]c1=O	-4.6	7.4	x	x	x
SMILES	PGC1a acetyl inh	FN deposit inh	FGF22 binding-1	SIRT5 inh	ERAP1 inh	others
CN(C(=O)Oc1cccc2ccccc12)C1C=CCC1 (stereo not drawn)	-9.4	3.5	43.5*	x	-3.4
CS(=O)(=O)N1C[C@@H]2C(c3ccccc3)[C@H](C1)N2CC1CC1 (stereo partly drawn)	x	-14.7	x	x	x
C=CCN1[C@@H]2CN(C(C)=O)C[C@H]1C2c1ccc(Br)cc1 (stereo partly drawn)	x	3.9	x	x	x
COc1cc2c(cc1OC)-c1c(OC)c(OC)cc3c1[C@H](C2)[N+](C)(C)CC3	3.3	6.9	0.1	x	79.4*
COc1ccc(OC(=O)N(C)C[C@H]2OCc3ccccc3-c3c(n(C)c4ccccc34)C(=O)N([C@H](C)CO)C[C@H]2C)cc1	-172.5	-1.5	x	1.3	0.4
COc1ccc(C2C3C=CC(C3)C2C(=O)O)cc1 (stereo not drawn)	x	2.3	43.5*	x	-11.4
OC(CNCCc1c[nH]c2ccccc12)C(F)(F)F (stereo not drawn)	-11.8	8.0	x	-7.0	1.6
O=c1[nH]sc2cc(F)ccc12	-9.2	4.2	0.1	-6.4	31.3*
c1ccc(Cc2cnc(N3CCNCC3)nc2)cc1	x	-9.1	-0.1	-4.7	64.2*
CC(CN1CCOCC1)C(C#N)(c1ccccc1)c1ccccc1 (stereo not drawn)	-6.4	4.5	43.0*	x	1.4
COc1cc(C(=O)NN=Cc2ccc(N(CCCl)CCCl)cc2)cc(OC)c1OC	10.2	3.0	44.0*	x	-3.7
Cc1ccc(NP(=O)(Oc2ccccc2)Oc2ccccc2)cc1	1.1	-2.9	-0.1	-0.5	-2.4
O=C(NCC1=C(c2ccc3ccccc3c2)C[C@@H]2CC[C@H]1N2Cc1ccco1)c1ccc([N+](=O)[O-])cc1	-6.1	0.8	0.1	-2.1	7.0
c1cnc(N2CCNCC2)nc1	5.3	1.9	0.0	-1.0	1.3
CN(C)C1C(=O)C(C(N)=O)=C(O)C2(O)C(=O)C3=C(O)c4c(O)cccc4C(C)(O)C3CC12 (stereo not drawn)	-26.2	x	x	x	x
CC(C)c1ccc(-n2c(O)c(/C=N/NC(=O)c3ccccc3O)c(=O)[nH]c2=S)cc1	-5.5	3.9	1.4*	0.6	x	FGF22 binding-2=0.367;SYPRO no-protein=i

High-throughput results from PubChem.
